Laboratory results published in PubChem BioAssay.
Inconclusive results are not listed.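 The calls were made as follows, unless noted: active = viability at or below 27.92% in each of two runs, the all-compound median minus 4 SD; inconclusive = no clear call, values can overlap the other calls; inactive = the rest.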

How the values were obtained:
[1] = S. cerevisiae growth inhibition in permissive medium (OD615), pilot counter-assay for S. cerevisiae lifespan shortening project, permissive growth control (AID 705;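 active = growth inhibition above 25% in both replicates, a cutoff set 3 SD above the mean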); settings: OD615, 24 h, at 10 µM, stronger effect = higher value
How it was run: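 Material: engineered DeaD yeast; compound dosing: one dose 10 µM, DMSO 0.25% final; measure: yeast growth inhibition indicated by reduced 24 h OD615; detection: OD615 turbidity read; incubation: cells pre-grown 4 h, then 24 h compound exposure, 30 °C humidified; medium: permissive synthetic complete medium with raffinose and galactose carbon sources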

[2] = S. cerevisiae growth inhibition in restrictive medium, OD615, pilot screen, restrictive growth control, yeast lifespan reduction project (AID 706;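 active = growth inhibition above a set limit, 3 SD over mean compound inhibition, in both replicates, cut at about 43% in these data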;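 also: modified DeaD lifespan yeast strain shifted to restrictive glucose medium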); settings: OD615, 48 h, at 10 µM, stronger effect = higher value
How it was run: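 material = engineered S. cerevisiae DeaD strain | medium = glucose-based CSMM-D restrictive medium | times = 4 h pre-incubation, 48 h exposure at 30 °C | technique = OD615 absorbance reading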

[3] = doxorubicin toxicity protection in MRP-1 cells – H69AR cells, CellTiter-Glo, duplicate, MRP-1 activator project, pilot screen (AID 807;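 active = viability increase at or above a cutoff of the median across tested compounds plus 3 SD, cut at about 8.5% in these data, passing the limit was not always enough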;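 also: compound pretreatment 18-22 h then 72 h combined with doxorubicin; 0% = doxorubicin alone and 100% = vehicle without doxorubicin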); settings: H69AR viability with doxorubicin, CellTiter-Glo luminescence; at 10 µM; stronger effect = higher value
[4] = viability of HCT116 without oncogenic beta-catenin – human colon tumor cells, pilot screen (AID 823;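 active = cell viability at or below a set limit in both duplicate runs, the limit being the all-compound median minus 4 SD, cut at about 23% in these data, passing the limit was not always enough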;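 also: 0% = wells killed by 20 µM Hyamine and 100% = untreated DMSO cell wells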); settings: HCT116 beta-catenin knockout viability, CellTiter-Glo, 60 h; at 10 µM; stronger effect = lower value
[5] = viability of PTEN-null HCT116 cells – cell-based, HCT116 clonal line, CellTiter-Glo, pilot screen (AID 824); settings: HCT116 PTEN-deleted viability, 60 h, at 10 µM, stronger effect = lower value;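 also: 0% = 20 µM Hyamine control and 100% = vehicle cell control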
[6] = RAM pathway blockade in budding yeast – dse1pr::URA3 reporter, 5-FOA selection, pilot screen (AID 869;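 active = inhibition over a set limit, the all-compound mean plus 3 SD, in both replicate runs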;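 also: 0% = DMSO wells with no growth and 100% = 10 µM 1-NA-PP1 with full growth; RAM network block rescues cells from 5-FOA so hits raise OD615 growth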); settings: S. cerevisiae dse1pr::URA3 5-FOA growth, OD615, 2 d; at 10 µM; stronger effect = higher value; strain carries analog-sensitive mutant Cbk1 kinase
[7] = RAM signaling pathway blockade in yeast – S. cerevisiae, Pdr1DBD-CYC8 efflux-inhibited sensitized strain, primary screen (AID 1298;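 active = RAM network inhibition above 8.4% in each of two replicates, 3 SD over the compound average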;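 also: 0% = DMSO untreated cells without growth and 100% = 10 µM 1-NA-PP1 full growth; higher means more yeast growth rescued from 5-FOA killing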); settings: S. cerevisiae cbk1-as DSE1-URA3 strain, 5-FOA growth OD615, 2 d; at 50 µM; stronger effect = higher value

O=c1cc(N2CCOCC2)[nH]c(=O)n1Cc1ccc(F)cc1
inactive: growth inhibition [1] 5.3% | growth inhibition [2] -2.77% | viability increase [3] 0.52% | viability [4] 95.3% | viability [5] 99.1% | inhibition [6] 1.04% | RAM network inhibition [7] -0.98%

CCCc1ncc(C(O)c2cccc(OC)c2OC)n1C (stereo unspecified)
inactive: growth inhibition [1] -11% | growth inhibition [2] -23% | viability increase [3] -2.63% | viability [4] 95.9% | viability [5] 94.4% | inhibition [6] 0.71% | RAM network inhibition [7] 1.45%

COc1ccc(NC2c3ccccc3C(=O)N2c2cccnc2)cc1Cl (stereo unspecified)
inactive: growth inhibition [1] 4.54% | growth inhibition [2] 2.02% | viability increase [3] -2.35% | viability [4] 89.5% | viability [5] 80.4% | inhibition [6] 2.27% | RAM network inhibition [7] 0.67%

COC(=O)C(CCSC)NC(=O)Cn1ncc2c(=O)oc3ccc(C)cc3c21 (stereo unspecified)
inactive: growth inhibition [1] 6.62% | growth inhibition [2] -7.95% | viability increase [3] -3.14% | viability [4] 113% | viability [5] 91.3% | inhibition [6] 0.875% | RAM network inhibition [7] 1.93%

COc1ccc(N(CC(=O)N2CCN(C)CC2)S(=O)(=O)c2ccccc2)cc1OC
inactive: growth inhibition [1] -16.8% | growth inhibition [2] -19.4% | viability increase [3] -1.07% | viability [4] 104% | viability [5] 91.8% | inhibition [6] 0.195% | RAM network inhibition [7] 1.1%

CCC(=O)Nc1nc2c(OC)ccc(OC)c2s1
inactive: growth inhibition [1] -2.06% | growth inhibition [2] 0.075% | viability increase [3] -2.87% | viability [4] 97.5% | viability [5] 94.5% | inhibition [6] 1.07% | RAM network inhibition [7] 2.34%

CCCc1nnc(NC(=O)CCC(=O)O)s1
inactive: growth inhibition [1] -4.72% | growth inhibition [2] -1.89% | viability increase [3] -1.02% | viability [4] 92.8% | viability [5] 95.4% | inhibition [6] 0.765% | RAM network inhibition [7] 0%

COc1ccc(C)cc1NC(=O)c1ccoc1C
inactive: growth inhibition [1] -1.21% | growth inhibition [2] 4.09% | viability increase [3] 0.93% | viability [4] 99.5% | viability [5] 87.8% | inhibition [6] 0.62% | RAM network inhibition [7] 7.87%

O=C(CSc1nnc(-c2ccccn2)n1Cc1ccco1)c1ccc(Cl)cc1
inactive: growth inhibition [1] 1.63% | growth inhibition [2] 23.2% | viability increase [3] -2.56% | viability [4] 85.8% | viability [5] 82% | inhibition [6] 2.6% | RAM network inhibition [7] 4.4%

O=C(NCCN1CCOCC1)c1ccc(CS(=O)(=O)c2ccc(Br)cc2)o1
inactive: growth inhibition [1] 0.315% | growth inhibition [2] -7.27% | viability increase [3] -1.79% | viability [4] 99.5% | viability [5] 97.6% | inhibition [6] 1.31% | RAM network inhibition [7] 3.72%

Cc1cccc(NC(=O)CN(C)S(=O)(=O)c2cccc3cccnc23)c1
inactive: growth inhibition [1] 2.15% | growth inhibition [2] -0.265% | viability increase [3] 1.15% | viability [4] 96.5% | viability [5] 96.1% | inhibition [6] 0.01% | RAM network inhibition [7] -0.41%

CCOc1ccc2nc(NC(=O)COC)sc2c1
inactive: growth inhibition [1] -7.05% | growth inhibition [2] -13.8% | viability increase [3] 0.64% | viability [4] 102% | viability [5] 102% | inhibition [6] 1.05% | RAM network inhibition [7] 1.66%

CC(=O)c1ccc(NC(=O)C2CCCN2S(=O)(=O)c2cccc3cccnc23)cc1 (stereo unspecified)
inactive: growth inhibition [1] -11.2% | growth inhibition [2] -8.78% | viability increase [3] -1.7% | viability [4] 98.1% | viability [5] 95.8% | inhibition [6] 0.505% | RAM network inhibition [7] 5.11%

CCOC(=O)C1=C(C)Nc2nc(C)nn2C1c1ccc(C)cc1 (stereo unspecified)
inactive: growth inhibition [1] -0.5% | growth inhibition [2] 7.16% | viability increase [3] -1.84% | viability [4] 100% | viability [5] 97.8% | inhibition [6] 1.9% | RAM network inhibition [7] -0.2%

CCOC(=O)c1[nH]c(C)c(C(=O)NC(C)CC)c1C (stereo unspecified)
inactive: growth inhibition [1] 2.05% | growth inhibition [2] -0.41% | viability increase [3] 1.35% | viability [4] 103% | viability [5] 99.7% | inhibition [6] 1.21% | RAM network inhibition [7] 0.93%

O=S(=O)(NC1c2cccc3cccc(c23)C1N1CCNCC1)c1ccccc1 (stereo unspecified)
inactive: growth inhibition [1] -10.4% | growth inhibition [2] -14.2% | viability increase [3] -5.27% | viability [4] 68% | viability [5] 74.8% | inhibition [6] 1.62% | RAM network inhibition [7] 2.72%

COc1ccc(OC)c(N(CC(=O)NC2CC2)S(=O)(=O)c2ccc(C)cc2)c1
inactive: growth inhibition [1] -13.6% | growth inhibition [2] -20.4% | viability increase [3] -0.94% | viability [4] 96.1% | viability [5] 93.2% | inhibition [6] 0.73% | RAM network inhibition [7] 3.7%

Cc1ccc(-n2c(=O)[nH]cc(C(=O)Nc3ccc4c(c3)OCO4)c2=O)cc1C
inactive: growth inhibition [1] -15.8% | growth inhibition [2] -15% | viability increase [3] 0.27% | viability [4] 107% | viability [5] 94.8% | inhibition [6] 1.78% | RAM network inhibition [7] 3.26%
